Bioassay records (PubChem BioAssay)
Shown are actives, neighbours in structure and some others; about 2.1% of the full set was active somewhere.
MEKK2mut PB1 HTS – signal of MEK5 binding to mutant human MEKK2 PB1 domain. 290,000 compounds, 0.35% hits. percent response, % at 10 µM. bead flow cytometry, Alexa488-MEK5 binding to MEKK2 mutant; in the data active = percent response above about 24%, passing the limit was not always enough
MEKK2 WT-MEK5 – raises or lowers MEK5 binding to wildtype human MEKK2 PB1 domain; binding response (% of control), % at 10 µM; Q9Y2U5; bead flow cytometry, Alexa488-MEK5 binding to MEKK2 WT; actives lie on both sides; 290,000 compounds, 1.1% hits; in the data active = binding response below about 67% or above about 130%
MEKK3 PB1 HTS – raises or lowers MEK5 binding to the human MEKK3 PB1 domain. bead-based flow cytometry, Alexa488-MEK5 binding to MEKK3; actives lie on both sides; 0 = blocked by unlabeled MEK5, 100 = vehicle. binding response (% of control), % at 10 µM. 290,000 compounds, 1.4% hits. AID 1529;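 active = binding response more than 3 SD above or below the average of its plate-row segment, actives on both sides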;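 also: Alexa488 bead fluorescence after subtracting the streptavidin-only scavenger bead signal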
GSK3A inh – human GSK-3 alpha kinase inhibition; 320,000 compounds, 0.1% hits; ADP-Glo luminescence, 60 min; P49840; inhibition, % at 10 µM;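 active = more than half of replicates show inhibition above 20%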;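 also: GST-tagged GSK-3 alpha with peptide substrate and 25 µM ATP; 0% = DMSO neutral wells and 100% = GW8510 positive control wells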
Target sequence (P49840 whole entry, looked up): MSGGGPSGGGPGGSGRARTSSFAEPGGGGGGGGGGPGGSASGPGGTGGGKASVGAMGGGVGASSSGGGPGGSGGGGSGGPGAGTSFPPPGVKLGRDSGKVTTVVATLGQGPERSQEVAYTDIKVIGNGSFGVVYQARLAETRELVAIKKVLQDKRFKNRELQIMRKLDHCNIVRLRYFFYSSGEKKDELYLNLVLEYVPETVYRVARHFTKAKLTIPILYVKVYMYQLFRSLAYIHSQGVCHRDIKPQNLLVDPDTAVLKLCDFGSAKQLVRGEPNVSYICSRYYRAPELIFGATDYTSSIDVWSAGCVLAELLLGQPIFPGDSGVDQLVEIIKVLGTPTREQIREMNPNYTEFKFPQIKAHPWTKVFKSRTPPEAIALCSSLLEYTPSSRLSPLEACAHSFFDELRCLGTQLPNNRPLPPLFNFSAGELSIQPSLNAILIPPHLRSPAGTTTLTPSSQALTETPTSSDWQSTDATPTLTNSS
STK33 inh – human STK33 kinase inhibition | Q9BYT3 | purified STK33, MBP phosphorylation, ADP-Glo luminescence | inhibition, % at 10 µM | 320,000 compounds, 0.073% hits | AID 2661;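 active = inhibition at or above 25%, using the most active replicate where run in duplicate; inactive = inhibition below 25%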
GSK3B inh – inhibitors of human GSK3beta kinase; GST-GSK3beta kinase, ADP-Glo luminescence, 60 min; stronger effect = lower value; 300,000 compounds, 0.038% hits; activity score (negative = inhibition), % at 10 µM; P49841;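 active = more than half of replicate wells score below -50%, meaning over 50% inhibition versus plate controls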;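 also: 0% = median DMSO wells and -100% = median GW8510 positive control wells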
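Test system: GST-fused GSK3beta enzyme, cell-free | Quantity: 1.6 ng GST-GSK3beta enzyme per well | Reagent: 25 µM ATP with peptide substrate | Schedule: 60 min enzyme reaction, room temperature | Signal: Luminescent ADP-Glo measurement of ADP formed | Read-out basis: Score relative to plate controls | Control set: DMSO and 20 µM GW8510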
MEKK2wt confirm – raises or lowers MEK5 binding to wildtype human MEKK2, retest | shares compounds with MEKK3 PB1 HTS | bead flow cytometry, Alexa488-MEK5 binding to MEKK2 WT; actives lie on both sides | binding response (% of control), % at 10 µM | 5,900 compounds, 2.4% hits; in the data active = binding response below about 16% or above about 210%; inactive = in between
MEKK2mut-MEK5 – signal of MEK5 binding to mutant human MEKK2, retest | shares compounds with MEKK3 PB1 HTS | bead flow cytometry, Alexa488-MEK5 binding to MEKK2 mutant | percent response, % at 10 µM | AID 1893 | 5,900 compounds, 2% hits; in the data active = percent response mostly above about 71%, no sharp cut-off; inactive = mostly below about 38%;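 also: higher means compound restores mutant binding toward wildtype level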
MEKK3-MEK5 inh – confirmation of inhibitors of MEK5 binding to human MEKK3. shares compounds with MEKK3 PB1 HTS. bead flow cytometry, Alexa488-MEK5 binding to MEKK3; stronger effect = lower value. binding response (% of control), % at 10 µM. 5,900 compounds, 1.8% hits. AID 1894;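 active = binding response below 72% of control, or above a set upper limit, though filed actives all read lower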;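 also: 100% = DMSO only wells and 0% = binding blocked by excess unlabeled MEK5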
* hit, by the source's call; · = no result shown; ! = not confirmed by another sample; [ ] = remark or other dose.

SMILES	MEKK2mut PB1 HTS	MEKK2 WT-MEK5	MEKK3 PB1 HTS	GSK3A inh	STK33 inh	GSK3B inh	MEKK2wt confirm	MEKK2mut-MEK5	MEKK3-MEK5 inh
CC(Oc1ccccc1F)C(=O)NNC(=O)CC(C)c1ccccc1 (stereo not given)	·	·	·	-0.8	-0.9	1.9	·	·	·
CCOc1ccccc1N(CC(=O)OC)S(=O)(=O)c1ccccc1	6.0	121.0	126.0*	0.8	0.4	2.9	103.0	1.0	99.0
COc1cccc(CNS(=O)(=O)c2c(C(=O)N3CCCC3)c(C)n(C)c2C)c1	0.0	99.0	100.0	-0.6	-0.5	4.9	·	·	·
NC(=O)CCC(C(=O)O)N1C(=O)c2ccc(O)cc2C1=O (stereo not given)	-1.0	101.0	95.0	-1.6	-1.0	2.4	·	·	·
O=C(O)c1ccc(N2CC3CC(C2)c2cccc(=O)n2C3)c(NC(=S)Nc2ccc(Cl)cc2Cl)c1 (stereo not given)	-30.0	17.0*[inhibitor]	65.0*[inhibitor]	-3.7	1.7	2.0	91.0	-7.0	95.0
CCOc1cc(/C=C2/SC(=S)N(Cc3ccccc3)C2=O)ccc1O	-4.0	61.0*[inhibitor]	96.0	3.7	2.2	-2.2	84.0	-6.0	101.0
CCN(CC)CCOC(=O)c1ccc(N/C=C(/C#N)c2nc(-c3cccc(OC)c3)cs2)cc1	-14.0	93.0	31.0*[inhibitor]	-0.1	0.6	-2.9	78.0	-38.0	26.0*
CCNCC(=O)N1c2ccccc2CCc2ccc(NC(=O)OC(C)C)cc21	7.0	137.0*	106.0	1.9	-0.5	-1.1	127.0	18.0	106.0
CCN(CC)CCCNC(=O)c1sc2nc(-c3ccc(F)cc3)cn2c1C	26.0	138.0*	120.0	1.5	0.3	3.8	109.0	6.0	103.0
CC[n+]1c(/C=C/C=C/N(C(C)=O)c2ccccc2)sc2ccccc21	-16.0	·	2.0*[inhibitor]	·	8.5	-4.2	13.0*[inhibitor]	7.0	87.0
Cc1ccc(NC(=O)c2nc[nH]c2C(=O)N(C)Cc2ccccc2)cc1	·	·	·	-0.2	1.1	·	·	·	·
CC(=O)c1ccc(N2CCN(C(=S)NCc3ccco3)CC2)cc1	-16.0	53.0	46.0*[inhibitor]	-0.1	0.6	-0.2	93.0	-27.0	92.0
Cc1ccc(S(=O)(=O)N(CC(O)CN2CCOCC2)c2cccc([N+](=O)[O-])c2)cc1 (stereo not given)	2.0	105.0	104.0	-3.0	-1.5	-1.9	·	·	·
CC1CCc2sc(C(=O)N=Nc3c(O)[nH]c4ccccc34)cc2C1 (stereo not given)	0.0	106.0	130.0*	-0.4	-0.9	-1.9	101.0	6.0	103.0
Cc1ccc(-n2c([S-])c(C(=O)Nc3ccc(OC(F)F)cc3)[n+]3ccc(C(=O)NCCO)cc23)cc1C	-10.0	63.0*[inhibitor]	86.0	4.2	0.0	0.3	84.0	-9.0	99.0
CCOc1c(C)cc(-c2ncccc2O)cc1C	0.0	96.0	130.0*!	-1.1	-0.7	3.2	101.0	-7.0	99.0
Cc1ccc(OCCCCN2CCc3ccccc3C2)c(C)c1	18.0	139.0*	116.0	·	·	0.9	104.0	0.0	99.0
CCCCOC(=O)Nc1ccc(C(=O)OC)cc1	0.0	99.0	103.0	-0.9	-0.7	0.1	·	·	·
CC(OC(=O)CN1C(=O)c2ccccc2C1=O)C(=O)N(C)c1ccccc1 (stereo not given)	·	·	·	-1.2	-0.1	-0.6	·	·	·
COc1cccc(-n2c(C)n[nH]c2=O)c1	-14.0	3.0*[inhibitor]	3.0*[inhibitor]	-2.2	-0.9	1.5	102.0	5.0	100.0
CNC(=O)c1c(NC(=O)CCS(=O)(=O)c2ccc(Cl)cc2)sc2c1CCN(C(=O)OC)C2	·	·	·	0.5	-2.5	2.0	·	·	·
Cc1ccc(CCN2CC(C(=O)NCCN3CCCCCC3)CC2=O)cc1 (stereo not given)	62.0*	161.0*	107.0	4.1	-1.8	0.4	151.0	72.0*	108.0
Cc1cc(NC(=O)c2cc(Cl)ccc2Cl)no1	5.0	106.0	106.0	-3.9	-0.5	0.1	·	·	·
O=C(CSc1nc2cc(Cl)ccc2s1)NC(=O)NCc1ccco1	-11.0	85.0	81.0*[inhibitor]	-2.8	0.1	1.7	99.0	-1.0	100.0
CCN1/C(=N\N)c2cccc3cccc1c23	-11.0	-8.0*	58.0*[inhibitor]	2.3	1.6	1.0	64.0	-11.0	77.0
SMILES	MEKK2mut PB1 HTS	MEKK2 WT-MEK5	MEKK3 PB1 HTS	GSK3A inh	STK33 inh	GSK3B inh	MEKK2wt confirm	MEKK2mut-MEK5	MEKK3-MEK5 inh
N=c1c2c(-c3ccccc3)c(-c3ccccc3)n(Cc3ccco3)c2ncn1CCCn1ccnc1	2.0	111.0	103.0	5.1	-0.7	-1.5	·	·	·
CN(Cc1cnccn1)Cc1cn(Cc2ccccc2)nc1-c1ccc2c(c1)OCO2	-6.0	91.0	97.0	2.7	-0.8	3.4	·	·	·
CC1CCCN(C(=O)CN2C(=O)c3ccccc3C2=O)C1 (stereo not given)	-35.0	13.0*[inhibitor]	29.0*[inhibitor]	1.2	-0.6	-0.1	95.0	10.0	103.0
CCOC(=O)c1nnn(-c2nc(OC)nc(N3CCCC3)n2)c1-c1ccccc1	·	·	·	·	-1.4	-25.0	·	·	·
COc1ccc(NC(=O)CSCC(=O)N2CCN(c3cccc(C(F)(F)F)c3)CC2)cc1	·	·	·	4.7	-0.4	·	·	·	·
CCOC(=O)c1c(C)[nH]c(C)c1C(=O)COC(=O)CSc1ccc(C)cc1	·	·	·	3.3	-1.8	·	·	·	·
COCc1cc(C)nc(OCC(=O)N/N=C/c2ccccc2O)c1C#N	188.0*	85.0	92.0	1.5	-3.0	-5.5	98.0	0.0	99.0
CCC1=NN(S(=O)(=O)c2ccc(C)cc2)C(O)(C(F)(F)F)C1 (stereo not given)	1.0	114.0	128.0*	-4.9	-1.4	-1.0	102.0	-2.0	105.0
Cc1cc(NC(=O)c2ccccc2Cl)no1	-30.0	59.0	35.0*[inhibitor]	-4.0	-1.8	3.4	106.0	-1.0	99.0
O=C1CC(c2ccccc2)CC(O)=C1C=NCCCN1CCOCC1 (stereo not given)	-11.0	89.0	81.0*[inhibitor]	-5.4	-1.7	7.4	100.0	-7.0	103.0
Cc1cc(C)c(NC(=O)CNC(=O)CSc2nnc(N)s2)c(C)c1	·	·	·	-0.6	0.7	0.6	·	·	·
CN(Cc1ccccc1)CC(O)COc1ccc(CNCCCOc2cccnc2)cc1 (stereo not given)	33.0	139.0*	101.0	-2.0	-0.1	0.1	144.0	34.0	110.0
NC1=NC(=O)/C(=C/c2cn(CCC(=O)O)nc2-c2ccc(F)cc2)S1	1.0	111.0	129.0*	-0.8	7.8	-0.7	98.0	-2.0	100.0
